Series [1] deals with Rattus norvegicus. Kind of series: Antiinflammatory in SKF-525A pretreated Wistar rat assessed as inhibition of carrageenan-induced paw edema at 100 mg/kg, po after 2 hrs. It is filed as functional.
The subject of series [2] is Rattus norvegicus. Description: Antiinflammatory activity in Wistar rat assessed as inhibition of carrageenan-induced paw edema at 100 mg/kg, after 3 hrs. The series is classed as functional. In outline:
(§1)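 Male Wistar rats (170 ± 20 g) dosed orally: test agents at 100 mg/kg, reference at 10 mg/kg. One hour later, 0.1 ml of 1% carrageenan injected subplantar into the right hind paw.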
On the technique in general: The carrageenan paw model is a standard test of acute inflammation.

The subject of series [3] is Rattus norvegicus. Kind of series: Antiarthritic activity against adjuvant-induced arthritis in Wistar rat assessed as inhibition of paw edema at 100 mg/kg, po on day 8. The series is classed as functional. The settings on record: 192 h. In outline:
(§2)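 Male Wistar rats (160 ± 10 g) dosed orally once daily for 14 days, from the day before injecting 0.1 ml Freund's complete adjuvant into the subplantar surface of the right hind paw. Paw swelling, including the uninjected left paw, and body weight recorded. Means ± SEM, n = 6; p < 0.05 versus control.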

For series [4], the system named is Rattus norvegicus. Kind of series: Antiinflammatory in SKF-525A pretreated Wistar rat assessed as inhibition of carrageenan-induced paw edema at 100 mg/kg, po after 3 hrs. The series is classed as functional.
Series [5] concerns Rattus norvegicus. Kind of series: Antiinflammatory in SKF-525A pretreated Wistar rat assessed as inhibition of carrageenan-induced paw edema at 100 mg/kg, po after 4 hrs. The series is classed as functional.
For series [6], the system named is Rattus norvegicus. Kind of series: Antiarthritic activity against adjuvant-induced arthritis in Wistar rat assessed as inhibition of paw edema at 100 mg/kg, po on day 13. It is filed as functional. The settings on record: 312 h. In outline: as §2
For series [7], the system named is Rattus norvegicus. Kind of series: Toxicity in 24 hrs fasted Wistar rat assessed as ulcer index at 100 mg/kg, po after 6 hrs. As to conditions: in vivo. The series is classed as organism-based. On the set-up: dose 100 mg/kg, route oral. In outline: (§3)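 Male Wistar rats (175 ± 25 g) fasted 24 h and dosed orally. Acute arm: test agents at 100 mg/kg, indomethacin at 30 mg/kg; rats killed after 6 h, stomachs opened along the greater curvature and scored for ulcers. Chronic arm: 14-day dosing, stomachs examined post mortem at the end of the arthritis study. Ulcer index means ± SEM, n = 4.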

The test system of series [8] is Rattus norvegicus. Kind of series: Antiarthritic activity against adjuvant-induced arthritis in Wistar rat assessed as weight change at 100 mg/kg, po. It is filed as functional. In outline: as §2
The test system of series [9] is Rattus norvegicus. Kind of series: Antiinflammatory activity in Wistar rat assessed as inhibition of carrageenan-induced paw edema at 100 mg/kg, after 4 hrs. The series is classed as functional. In outline:
as §1

In series [10] the test system is Rattus norvegicus. Description: Antipyretic activity against LPS-induced pyresis in Wistar rat assessed as change in rectal temperature at 100 mg/kg, po after 4 hrs. It is filed as functional. In outline: (§4)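 Male Wistar rats (170 ± 20 g) dosed orally: test agents at 100 mg/kg, indomethacin and aspirin at 10 mg/kg and 100 mg/kg. Half an hour later, LPS in apyrogenic saline given at 100 µg/kg i.p. Rectal temperature taken by telethermometer probe immediately before LPS and hourly from 1 to 7 h after. Change in temperature reported; means ± SEM, n = 6.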

Series [11] deals with Rattus norvegicus. Kind of series: Antipyretic activity against LPS-induced pyresis in Wistar rat assessed as change in rectal temperature at 100 mg/kg, po after 2 hrs. It is filed as functional. In outline:
as §4

Series [12] deals with Rattus norvegicus. Kind of series: Antiinflammatory activity in Wistar rat assessed as inhibition of carrageenan-induced paw edema at 100 mg/kg, after 2 hrs. It is filed as functional. In outline:
as §1

Series [13] relates to Rattus norvegicus. Kind of series: Antipyretic activity against LPS-induced pyresis in Wistar rat assessed as change in rectal temperature at 100 mg/kg, po after 3 hrs. It is filed as functional. In outline: as §4
In series [14] the test system is Rattus norvegicus. Description: Antiinflammatory activity in Wistar rat assessed as inhibition of carrageenan-induced paw edema at 100 mg/kg, after 1 hr. The series is classed as functional. In outline: as §1
Series [15] has as its system Rattus norvegicus. Description: Antipyretic activity against LPS-induced pyresis in Wistar rat assessed as change in rectal temperature at 100 mg/kg, po after 1 hr. The series is classed as functional. In outline: as §4
Series [16] relates to Rattus norvegicus. Description: Antiarthritic activity against adjuvant-induced arthritis in Wistar rat assessed as inhibition of paw edema at 100 mg/kg, po on day 3. It is filed as functional. As to conditions: 72 h. In outline: as §2
The test system of series [17] is Mus musculus. Description: Analgesic activity in Swiss Albino mouse assessed as inhibition of acetic acid-induced writhing responses at 100 mg/kg, po after 1 hr. The series is classed as functional. In outline:
(§5)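 Mice dosed orally; one hour later injected i.p. with 1% v/v acetic acid at 0.1 ml/10 g. Writhings counted over 15 min, starting five minutes after injection. Means ± SEM, n = 6; p < 0.05 versus control group.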

Series [18] has as its system Mus musculus. Description: Analgesic activity in Swiss Albino mouse assessed as number of acetic acid-induced writhing at 100 mg/kg, po after 1 hr relative to control. The series is classed as functional. In outline:
as §5
A general note: An intraperitoneal irritant provokes the stretching counted in writhing tests.

Series [19] deals with Rattus norvegicus. Description: Antiinflammatory activity in Wistar rat assessed as inhibition of carrageenan-induced paw edema at 100 mg/kg, after 6 hrs. The series is classed as functional. In outline: as §1
Series [20] deals with Rattus norvegicus. Kind of series: Antiinflammatory activity in Wistar rat assessed as inhibition of carrageenan-induced paw edema at 100 mg/kg, after 24 hrs. It is filed as functional. In outline:
as §1

Series [21] concerns Rattus norvegicus. Description: Antipyretic activity against LPS-induced pyresis in Wistar rat assessed as change in rectal temperature at 100 mg/kg, po after 6 hrs. It is filed as functional. In outline: as §4
The subject of series [22] is Rattus norvegicus. Description: Antipyretic activity against LPS-induced pyresis in Wistar rat assessed as change in rectal temperature at 100 mg/kg, po after 7 hrs. The series is classed as functional. In outline: as §4
Series [23] has as its system Rattus norvegicus. Kind of series: Antipyretic activity against LPS-induced pyresis in Wistar rat assessed as change in rectal temperature at 100 mg/kg, po after 5 hrs. The series is classed as functional. In outline:
as §4

Series [24] has as its system Rattus norvegicus. Kind of series: Antiinflammatory in SKF-525A pretreated Wistar rat assessed as inhibition of carrageenan-induced paw edema at 100 mg/kg, po after 1 hr. It is filed as functional.
In series [25] the test system is Rattus norvegicus. Description: Antiinflammatory in SKF-525A pretreated Wistar rat assessed as inhibition of carrageenan-induced paw edema at 100 mg/kg, po after 24 hrs. The series is classed as functional.
Series [26] concerns Rattus norvegicus. Description: Antiinflammatory in SKF-525A pretreated Wistar rat assessed as inhibition of carrageenan-induced paw edema at 100 mg/kg, po after 6 hrs. The series is classed as functional.
Series [27] concerns Rattus norvegicus. Description: Toxicity in 24 hrs fasted Wistar rat assessed as ulcer index at 100 mg/kg, po after 14 days. It is filed as organism-based. More on the design: dose 100 mg/kg, route oral. The settings on record: in vivo, 336 h. In outline:
as §3

SMILES strings stand for the structures.

As a reminder, the inhibition in vivo is the change of the read-out against control, counted positive when it falls.

For `COc1cc2c(cc1OC)C(CC(=O)Nc1ccc(Cl)cc1)CC2` (configuration not stated), the inhibition in vivo at 100 mg/kg in series [1] came to 56.1%; in series [2] it was 60.9%; in [3], 8.08%; in [4], 56.7%; in [5], 57.9%; in [6], 4.69%. In addition, the inhibition in vivo at 100 mg/kg in series [9] was found to be 60.9%; in series [12], 63%; in series [14], 71.9%; in series [16], 28.6%; in series [17], 73.5%; in series [19], 61.1%. Moreover, the inhibition in vivo at 100 mg/kg in [20] turned out to be 70%; in series [24], 64.3%; in [25], 68.2%; in series [26], 59.6%. Further, the UI in series [7] is listed as 0. Besides, the Activity was 3.51 g in series [8]; -0.11 °C in series [10]; -1.69 °C in series [11]; -0.54 °C in series [13]; -0.47 °C in series [15]; 9.17 in series [18]. Besides, the Activity in series [21] stood at 0.41 °C; in series [22], 0.4 °C; in [23] it was 0.17 °C.
Consider `COc1cc2c(cc1OC)C(CC(=O)Nc1cccc(Cl)c1)CC2` (configuration not stated), for which the inhibition in vivo at 100 mg/kg in series [2] came out at 24.6%; in series [3], 25.8%; in series [6] it was 35.7%; in [9], 25.8%; in series [12], 28%; in series [14], 31.2%. The inhibition in vivo at 100 mg/kg in series [16] amounted to 37.5%; in [17] it was 51.5%; in [19], 38.9%; in series [20], 63.3%. Also, the UI in series [7] and in series [27] was 0 in each case. Moreover, the Activity in series [8] was 7.21 g; in series [10], 0.05 °C; in series [11], -1.62 °C; in [13], -0.24 °C; in series [15] it was -0.35 °C; in series [18] it was 16.83. For the same compound, the Activity in series [21] came to 0.44 °C; in series [22], 0.42 °C; in series [23] it was 0.23 °C.

Values taken from ChEMBL document CHEMBL1138278, “Aromatic amide derivatives of 5,6-dimethoxy-2,3-dihydro-1H-inden(-1-yl)acetic acid as anti-inflammatory agents free of ulcerogenic liability” (Bioorg Med Chem Lett, 2007).
